PMI act satM6P: human PMI activators, high substrate, primary screen, biochemical, fluorescence intensity, near-saturating mannose 6-phosphate. Mannose-6-phosphate isomerase (Homo sapiens), P34949. coupled PMI enzyme assay, resazurin fluorescence, 20 min; active compounds read high; 1 = untreated enzyme, 0 = substrate-free blank. activation factor at 20 µM. actives 0.34% (n = 190,000). AID 1216, 2008;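 active means activation factor of 2 or more at 20 µM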
Target sequence (P34949 whole entry, looked up): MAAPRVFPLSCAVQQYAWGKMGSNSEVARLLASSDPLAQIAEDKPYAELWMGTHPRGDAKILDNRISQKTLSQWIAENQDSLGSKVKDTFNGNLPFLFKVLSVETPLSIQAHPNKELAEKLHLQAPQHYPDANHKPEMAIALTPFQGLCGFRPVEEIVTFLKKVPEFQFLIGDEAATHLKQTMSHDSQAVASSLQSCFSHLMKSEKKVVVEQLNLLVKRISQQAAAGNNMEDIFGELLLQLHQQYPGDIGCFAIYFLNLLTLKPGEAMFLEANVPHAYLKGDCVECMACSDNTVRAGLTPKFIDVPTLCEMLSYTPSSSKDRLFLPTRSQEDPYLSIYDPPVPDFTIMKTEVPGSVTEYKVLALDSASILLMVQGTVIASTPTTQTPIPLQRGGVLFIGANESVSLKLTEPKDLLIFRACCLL
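Material: human phosphomannose isomerase with PGI, G6PDH, diaphorase coupling enzymes. Quantity: 15 ng/mL PMI. Medium: HEPES pH 7.4 buffer with MgCl2 and Tween-20. Reagent: Near-saturating mannose-6-phosphate, 1.0 mM. Compound: 20 µM single dose. Times: enzyme reaction with compound 20 min at room temperature. Detection: resorufin fluorescence at Ex 544/Em 590 nm.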
Diaph act CS: compounds boosting diaphorase resazurin reduction – biochemical, uHTS, resorufin fluorescence, counter-screen for diaphorase-coupled primary assays, primary screen; Diaphorase/resazurin coupled assay, 16 min; active compounds read high; 1 = vehicle wells, 0 = NADH-free wells; activation factor at 20 µM; actives 0.005% (n = 190,000); AID 1229, 2008;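 active means diaphorase activity raised at least twofold by the compound at 20 µM; inactive means activation factor below 2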
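Material: purified diaphorase enzyme from Clostridium kluyveri; Also added: 0.114 mM NADH and 0.1 mM resazurin, final amounts; Doses: single compound dose of 20 µM, 1% DMSO final; Times: 16 min enzyme reaction, ambient temperature; Detection: resorufin fluorescence, excitation 544 nm, emission 590 nm; Measure: increased resorufin signal from activators or reducing compounds.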
PMI activator: activators of human PMI, primary screen, biochemical, fluorescence intensity, near-Km mannose 6-phosphate; actives 0.005% (n = 190,000); AID 1214, 2008; activation factor at 20 µM; purified human PMI, coupled resazurin fluorescence, 20 min; active compounds read high; 1 = vehicle control, 0 substrate-free wells;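 active means activation factor of 2 or more at 20 µM, relative to plate controls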
G6PDH CS: L. mesenteroides G6PDH inhibitors, counter-screen for G6PDH-coupled screening assays, biochemical, Leuconostoc mesenteroides enzyme | glucose-6-phosphate dehydrogenase [Leuconostoc mesenteroides] | Purified L. mesenteroides G6PDH, diaphorase/resazurin coupled fluorescence, 45 min | inhibition, % at 5 µM | actives 0.12% (n = 200,000) | AID 1020, 2008; in the data active means inhibition above about 50%
Diaphorase inh: diaphorase inhibitors and chemical oxidizers, primary screen, counter-screen for diaphorase-coupled primary assays, biochemical, uHTS, resorufin fluorescence. diaphorase resazurin-to-resorufin fluorescence, NADH, 16 min; bacterial (C. kluyveri) enzyme, not human. inhibition, % at 20 µM. actives 0.69% (n = 190,000). AID 1217, 2008;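 active means primary screen inhibition at 20 µM above a set limit, cut at about 50% in these data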;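 further: plate controls were DMSO with full reaction for no effect and wells lacking NADH for full effect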
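Assay system: diaphorase enzyme from Clostridium kluyveri; Input: enzyme working solution with 0.14 U/mL diaphorase; Timing: 16 min at room temperature; Technique: resorufin fluorescence, excitation 544 nm, emission 590 nm; Benchmarks: positive control minus NADH, DMSO neutral control.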
Starred values were filed as active, the others as inactive. Most compounds without a hit are left out; they make up all but 1.1% or so of the library.

SMILES	PMI act satM6P	Diaph act CS	PMI activator	G6PDH CS	Diaphorase inh
COc1cc(CN2CCN(C(=O)CC(C)C)CC2)cc(OC)c1OC	1	1	0.9	9	-3
CCOC(=O)c1c(NC(=O)c2ccco2)n(C2CCCCC2)c2nc3ccccc3nc12	0.4	0.3	0.5	38	69*
COc1ccc(C(=O)N2CCN(Cc3cc(OC)c(O)c(OC)c3)CC2)cc1OC	0.4	0.7	0.7	55*	29
Cc1c(NC(=O)CC(=O)Nc2c(C)n(C)n(-c3ccccc3)c2=O)c(=O)n(-c2ccccc2)n1C	0.9	0.9	0.9	10	10
Oc1ccc(/C=N/Nc2ccccc2)cc1	2.5*	0.8	1.6	-2	25
COc1ccc(CC(=O)Nc2nnc(SCC(=O)NCc3ccco3)s2)cc1OC	1	0.8	1	8	18
Cc1ccc(NCc2ccc(O)c3ncccc23)cc1C	0.2	0.2	0.4	43	78*
CCOC(=O)C1CCCN(Cc2cc(OC)c(O)c(OC)c2)C1 (stereo not given)	0.8	0.8	0.8	-41	22
Cc1ccc(NC(=S)Nc2cccc3cnccc23)c(C)c1	0.7	0.4	0.6	16	59*
O=C(Nc1ccc([N+](=O)[O-])cc1)c1cc(-c2ccccn2)nc2c(Cl)cccc12	1	1.1	1	11	-8
CC1(C)CC(=O)C2=C(C1)c1c(ccc3ccccc13)NC2c1ccco1 (stereo not given)	1	0.8	1	6	22
CC(=O)c1cccc(CN2CCN(C(C)C)C(CCO)C2)c1 (stereo not given)	0.8	0.9	0.8	17	15
NC(=S)N/N=C/c1ccc(Br)o1	1	0.8	1.1	1	16
COc1cccc(NC(=O)C2CCC(CNS(=O)(=O)c3cccs3)CC2)c1 (stereo not given)	1.1	0.9	1.1	12	7
S=c1nc(-c2ccccc2)[nH]c2ccccc12	1.1	0.3	1	-1	66*
S=c1[nH]c(-c2ccccc2)cn1/N=C/c1ccccc1Br	1	0.5	0.9	-6	46
CC12CCC(C(=O)N(CSC(=S)N/N=C\c3ccccc3)C1=O)C2(C)C (stereo not given)	0.9	0.4	0.9	-2	58*
CC1(CC(=O)Nc2ccccc2)NC(=S)N(c2ccccc2)N1 (stereo not given)	1.1	0.9	1.3	-2	14
Cc1ccc(C(C)C)c(OC(=O)/C=C/c2ccccc2)c1	0.9	1	0.8	-5	-1
CCN(CC#CCC1(O)c2ccccc2-c2ccccc21)CCO	1	0.9	0.9	3	10
COc1cc(-c2cc(=O)c3c(O)c(OC)c(OC)c(O)c3o2)ccc1O	0.6	0.3	0.6	20	66*
O=[N+]([O-])c1ccccc1/C=C/C=N/n1c(-c2ccccc2)n[nH]c1=S	1.1	0.3	1.1	1	68*
CCOP(=O)(OCC)c1nc(-c2cccc3ccccc23)oc1NCc1ccc(OC)cc1	1	0.8	1	3	21
CCn1c2ccccc2c2nnc(SCc3cc(=O)n4ccsc4n3)nc21	0.9	0.2	0.9	2	77*
CN1c2ccccc2N(C)C1(C)c1cccc2ccccc12	1	0.4	0.7	-4	59*
SMILES	PMI act satM6P	Diaph act CS	PMI activator	G6PDH CS	Diaphorase inh
CC(C)C(NC(=O)CSCc1ccc([N+](=O)[O-])cc1)C(C)C	1.1	1	1.1	18	-3
Cc1cccc2cc3c(N)c(C#N)sc3nc12	1	0.7	0.8	5	31
Nc1ccc2c(c1)Nc1ccccc1CC2	0.6	0.4	0.7	28	62*
O=c1c2ccccc2sn1-c1nccs1	0	0.5	-0.1	2	51*
O=S(=O)(N/N=C/c1ccc(N2CCOCC2)cc1)c1ccc(Br)cc1	1.3	0.9	1.3	-4	13
Fc1cccc(Cl)c1CNc1ccc(N2CCCC2)cc1	0.2	0.2	0.1	22	79*
O=C1C(=Cc2ccc(Br)o2)C(=O)c2ccccc21	0.9	0.4	1.2	-16	64*
O=C(NC1CCCC1)c1ccc2nc[nH]c2c1	0.9	0.9	0.9	2	14
CC1CC(CC(=O)NC(=S)Nc2ccccc2Cl)C(=O)O1 (stereo not given)	0.9	0.7	0.9	7	25
C/C(=N\Nc1ccc(F)cc1F)c1cccs1	1.6	0.8	1.5	0	17
Cc1cc(O)c(/C=N/Nc2cccc(Cl)c2)c(=O)o1	2.5*	0.9	1.5	-7	11
C#CCOCCOCCOCCNc1nc(N2CCN(C(=O)[C@H](CCC(=O)O)n3cc(C(N)Cc4ccc(O)cc4)nn3)CC2)nc(N2CCN(C(=O)[C@H](CCC(=O)O)n3cc(C(N)CC(C)C)nn3)CC2)n1 (stereo not given in full)	1.2	0.4	0.9	12	57*
O=C(COc1ccc(Cl)cc1Cl)NC(=S)Nc1ccccc1C(=O)O	0.9	0.5	0.9	8	53*
c1ccc2c3c([nH]c2c1)-c1[nH]ncc1CC3	0.6	0.4	0.5	17	64*
O=C1CC(=O)N(Cc2ccco2)C(=O)N1	1.5	1	1.2	1	4
COC(=O)c1sc2ccccc2c1-n1cccc1C(=O)C(=O)Nc1ccc(OC)cc1	0.9	0.9	0.9	5	13
COC(=O)c1ccc(COn2nnc3ccccc32)cc1	1.1	1.2	1.2	13	-18
Cc1nn(-c2ccccc2)c(OC(=O)c2cccs2)c1S(=O)(=O)c1ccc([N+](=O)[O-])cc1	1	0.8	0.9	4	17
CCn1c(C)nc2cc(C(=O)NNC(=O)Nc3ccc(Cl)cc3)ccc21	2.8*	0.9	1.9	5	8
Cc1ccc(N=Nc2c(N)[nH]n3c(=O)cc(-c4ccccc4)nc23)cc1	0.9	0.4	0.7	-1	62*
O=[N+]([O-])C1=CC=C2C(=NC3(CCCCC3)N2O)C1=NCCc1ccccc1	0.4	0.4	0.4	15	63*
COc1ccc(CN2CCN(C(=O)c3cc(OC)c(OC)c(OC)c3)CC2)cc1OC	1.1	0.8	1	1	18
CCc1ccc2c(c1)/C(=N/OC)C(=O)N2	1	0.9	0.9	4	10
CCN1C(=O)N(C)C(N(O)C(=O)NC)C1(C)C (stereo not given)	1	0.9	1	4	8

Screening data: PubChem BioAssay, Sanford-Burnham Center for Chemical Genomics
